Assay results taken from ChEMBL document CHEMBL4304819, “Natural product pectolinarigenin exhibits potent anti-metastatic activity in colorectal carcinoma cells in vitro and in vivo” (2019).
Calls of active or inactive are those of the source. No cut-off for these calls is given here.

How the values were obtained:
[1] = tested on: HCT-116; experiment: Anticlonogenic activity against human HCT116 cells assessed as reduction in colony formation up to 40 uM incubated for 24 hrs supplemented with fresh medium containing compound every 3 days for 12 days by crystal violet staining-based microscopic analysis; format: functional, cell-based
How it was run: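 Cells seeded at 400–800 per well in 6-well plates; after 24 h, treated with 0–40 μM in fresh medium (with or without compound) replaced every three days for 12 days. Colonies fixed in methanol, stained with 0.5% crystal violet for 15 min and counted by microscope; reported as surviving colonies, mean ± SD of three experiments.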

[2] = tested on: CT26; experiment: Induction of apoptosis in mouse CT26 cells assessed as early apoptotic cells at 10 uM after 48 hrs by Annexin V-FITC/propidium iodide staining-based flow cytometric analysis (reference value: 2.84 %); format: functional
How it was run: (§1)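 CT26 cells seeded at 1–2 × 10^5 per well in six-well plates for 24 h, then exposed to PEC (0–40 μM) for 24 or 48 h. Cells harvested, washed twice in cold PBS, stained with Annexin V-FITC/PI and read by flow cytometry. Early apoptotic = Annexin V+ only; late apoptotic = Annexin V+/PI+. Mean ± SD of three experiments.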

[3] = tested on: CT26; experiment: Induction of apoptosis in mouse CT26 cells assessed as decrease in Bcl-2 protein expression up to 40 uM after 48 hrs by Western blot analysis; format: functional, cell-based
How it was run: (§2)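 Cells treated 48 h at 0, 10, 20 and 40 μM, washed in cold PBS, lysed in RIPA; protein equalized by Lowry assay, resolved by SDS-PAGE, transferred to PVDF, blocked 1 h at 37 °C, primary antibody overnight at 4 °C, secondary 1 h, ECL detection, densitometry. β-actin loading control.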

[4] = tested on: CT26; experiment: (§3) Antimetastatic activity against mouse CT26 cells allografted in Balb/c mouse assessed as decrease in CD11b-positive/Gr1-positive myeloid cells level in tumour at 50 mg/kg, ip administered daily for 14 days starting from 6 days post implantation flow cytometric analysis (reference value: 10 %); format: functional; design: scale not given: the % may be the effect or the level left
[5] = molecular target: Signal transducer and activator of transcription 3 (Mus musculus) (UniProt P42227); experiment: Antitumor activity against mouse CT26 cells allografted in Balb/c mouse assessed as inhibition of STAT3 phosphorylation in tumour tissue at 25 to 50 mg/kg, ip administered daily for 14 days starting from 6 days post implantation by immunohistochemical analysis; format: organism-based
Signal transducer and activator of transcription 3 (Mus musculus), sequence (P42227 whole entry): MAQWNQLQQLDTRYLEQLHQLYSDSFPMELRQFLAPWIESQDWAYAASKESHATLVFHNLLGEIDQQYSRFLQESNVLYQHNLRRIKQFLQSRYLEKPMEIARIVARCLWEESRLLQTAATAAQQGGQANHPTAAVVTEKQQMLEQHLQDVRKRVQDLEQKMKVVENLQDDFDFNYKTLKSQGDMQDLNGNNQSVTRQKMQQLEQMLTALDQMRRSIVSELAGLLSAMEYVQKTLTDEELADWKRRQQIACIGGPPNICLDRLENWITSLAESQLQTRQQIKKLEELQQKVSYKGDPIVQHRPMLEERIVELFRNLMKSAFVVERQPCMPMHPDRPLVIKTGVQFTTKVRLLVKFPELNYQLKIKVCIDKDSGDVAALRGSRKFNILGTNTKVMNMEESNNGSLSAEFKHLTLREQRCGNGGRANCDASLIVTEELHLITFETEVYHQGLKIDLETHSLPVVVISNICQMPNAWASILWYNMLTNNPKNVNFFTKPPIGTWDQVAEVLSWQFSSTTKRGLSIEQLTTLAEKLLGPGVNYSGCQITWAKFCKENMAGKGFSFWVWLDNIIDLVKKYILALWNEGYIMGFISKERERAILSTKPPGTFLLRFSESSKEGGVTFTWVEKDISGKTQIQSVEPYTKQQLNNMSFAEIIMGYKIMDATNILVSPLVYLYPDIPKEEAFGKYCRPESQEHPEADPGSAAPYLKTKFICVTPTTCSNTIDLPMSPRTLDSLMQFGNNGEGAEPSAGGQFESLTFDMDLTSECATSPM
How it was run: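 Female BALB/c mice (6–8 weeks) injected ip with 5 × 10^5 CT26 cells; from day 6, randomized (eight per group) to ip vehicle, 25 or 50 mg/kg once daily for 14 days. Abdominal circumference and body weight every 3 days; abdominal nodules counted by eye and weighed; spleens assessed; paraffin tumour sections immunostained (Ki-67, MMP-9, p-Stat3) with DAB detection.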

[6] = tested on: HCT-116; experiment: Induction of apoptosis in human HCT116 cells assessed as appearance of condensed nuclei up to 40 uM after 48 hrs by Hoechst 33258 staining-based fluorescent microscopic analysis; format: functional, cell-based
How it was run: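 Cells (1–2 × 10^5 per well) plated on 18-mm coverslips in six-well plates for 24 h, treated at various concentrations for 48 h, washed with cold PBS, fixed 15 min in 4% paraformaldehyde, stained with Hoechst 33258 (5 μg/ml); condensed/fragmented nuclei scored by fluorescence microscopy (10×); stained positive cells, mean ± SD of three experiments.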

[7] = tested on: CT26; experiment: as §3, with “peripheral blood” for “tumour”, “25” for “50”, “implantation by” for “implantation”, “33.2” for “10”; format: functional; design: scale not given: the % may be the effect or the level left
[8] = tested on: HCT-116; experiment: Induction of apoptosis in human HCT116 cells assessed as viable cells at 20 uM after 48 hrs by Annexin V-FITC/propidium iodide staining-based flow cytometric analysis (reference value: 86.7 %); format: functional; conditions: HCT-116, 48 h, read-out: Activity
How it was run: (§4)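 Cells (1–2 × 10^5 per well) seeded in six-well plates 24 h, treated at 0–40 μM for 24 h or 48 h, harvested, washed twice in cold PBS, stained with Annexin V-FITC/PI and analysed by flow cytometry; early (Annexin V only) and late (Annexin V and PI) apoptotic fractions quantified; three experiments.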

[9] = tested on: CT26; experiment: Inhibition of colony formation in mouse CT26 cells assessed as reduction in size of colonies up to 40 uM incubated for 24 hrs supplemented with fresh medium containing compound every 3 days for 12 days by crystal violet staining-based microscopic analysis; format: functional, cell-based
How it was run: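 400–800 cells per well seeded in 6-well plates; after 24 h, PEC (0–40 μM) added. Medium with or without compound replaced every three days for 12 days. Colonies washed in cold PBS, fixed in methanol, stained 15 min with 0.5% crystal violet and counted under a microscope. Mean ± SD of three experiments.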

[10] = tested on: CT26; experiment: Antimetastatic activity against mouse CT26 cells assessed as inhibition of MMP-9 expression after 48 hrs by Western blot analysis; format: functional, cell-based; how it was run: as §2
[11] = tested on: HCT-116; experiment: Induction of apoptosis in human HCT116 cells assessed as decrease in Bcl-2 protein expression up to 40 uM after 48 hrs by Western blot analysis; format: functional, cell-based; how it was run: as §2
[12] = tested on: CT26; experiment: Induction of apoptosis in mouse CT26 cells assessed as viable cells at 20 uM after 48 hrs by Annexin V-FITC/propidium iodide staining-based flow cytometric analysis (reference value: 88.9 %); format: functional; conditions: CT26, 48 h, read-out: Activity; how it was run: as §1
[13] = tested on: CT26; experiment: Induction of apoptosis in mouse CT26 cells assessed as increase in cleaved caspase-3 expression after 48 hrs by Western blot analysis; format: functional, cell-based
How it was run: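 CT26 cells exposed 48 h to PEC at 0, 10, 20 and 40 μM, washed twice in cold PBS, lysed in RIPA. Protein measured by Lowry and equalized, run on SDS-PAGE, blotted to PVDF. Blocked 1 h at 37 °C, primary antibodies (Bax, Bcl-2, pro-caspase-3, cleaved caspase-3) overnight at 4 °C, secondary 1 h, ECL detection, densitometry.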

[14] = tested on: CT26; experiment: Induction of apoptosis in mouse CT26 cells assessed as viable cells at 40 uM after 48 hrs by Annexin V-FITC/propidium iodide staining-based flow cytometric analysis (reference value: 88.9 %); format: functional; conditions: CT26, 48 h, read-out: Activity; how it was run: as §1
[15] = tested on: CT26; experiment: Antimetastatic activity against mouse CT26 cells allografted in Balb/c mouse assessed as decrease in CD11b-positive/Gr1-positive myeloid cells level in tumour at 25 mg/kg, ip administered daily for 14 days starting from 6 days post implantation flow cytometric analysis (reference value: 10 %); format: functional; design: scale not given: the % may be the effect or the level left
[16] = tested on: CT26; experiment: Induction of apoptosis in mouse CT26 cells assessed as early apoptotic cells at 40 uM after 48 hrs by Annexin V-FITC/propidium iodide staining-based flow cytometric analysis (reference value: 2.84 %); format: functional; how it was run: as §1
[17] = tested on: HCT-116; experiment: Induction of apoptosis in human HCT116 cells assessed as necrotic cells at 10 uM after 48 hrs by Annexin V-FITC/propidium iodide staining-based flow cytometric analysis (reference value: 8.24 %); format: functional; how it was run: as §4
[18] = tested on: HCT-116; experiment: Induction of apoptosis in human HCT116 cells assessed as increase in cleaved caspase-3 expression after 48 hrs by Western blot analysis; format: functional, cell-based; how it was run: as §2
[19] = tested on: HCT-116; experiment: Induction of apoptosis in human HCT116 cells assessed as necrotic cells at 40 uM after 48 hrs by Annexin V-FITC/propidium iodide staining-based flow cytometric analysis (reference value: 8.24 %); format: functional; how it was run: as §4

What does the source list for `COc1ccc(-c2cc(=O)c3c(O)c(OC)c(O)cc3o2)cc1` [PECTOLINARIGENIN]?
inhibition [1]: Active; Activity [2]: 3.57%; Activity [3]: Active; Activity [4]: 6.47%; inhibition [5]: Active; Activity [6]: Active; Activity [7]: 26.7%; viability at 20 µM [8]: 79.2%; inhibition [9]: Active; inhibition [10]: Dose-dependent effect; Activity [11]: Active; viability at 20 µM [12]: 77.5%; Activity [13]: Dose-dependent effect; viability at 40 µM [14]: 67.3%; Activity [15]: 7.4%; Activity [16]: 16.2%; Activity [17]: 3.98%; Activity [18]: Dose-dependent effect; Activity [19]: 7.17%
